ChEMBL document CHEMBL1800056, “Discovery of 2-(6-{[(6-fluoroquinolin-2-yl)methyl]amino}bicyclo[3.1.0]hex-3-yl)-N-hydroxypyrimidine-5-carboxamide (CHR-3996), a class I selective orally active histone deacetylase inhibitor” (J Med Chem, 2010)
In brackets after ≈: the same amount, converted by molar mass.

Experiments:
Cytochrome P450 2C19 = Cytochrome P450 2C19 (Homo sapiens, UniProt P33261); assay: Inhibition of CYP2C19; assay type: ADME
Histone deacetylase = assay: Inhibition of HDAC in human HeLa cells nuclear extract using fluor de Lys as substrate preincubated for 5 mins by fluorometric analysis; assay type: cell-based
[1] = Aqueous solubility of the compound in PBS at pH 5.5; assay type: physicochemical
Spleen = assay: Ratio of AUC (0 to t) in spleen to plasma of CD1 mouse at 3 mg/kg, po; details: in vivo
[2] = AUC (0 to t) in plasma of CD1 mouse at 3 mg/kg, po; assay type: ADME, organism-based; design: dose 3 mg/kg, route oral
Procedure, shortened: (§1)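 Oral cassette PK in CD1 mice: four compounds per cassette, each at 3 mg/kg po. AUC0-t (ng h/mL) measured in plasma and spleen; spleen/plasma AUC ratio reported.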

Cytochrome P450 3A4 = Cytochrome P450 3A4 (Homo sapiens, UniProt P08684); assay: Inhibition of CYP3A4; assay type: ADME
Chain of Cytochrome P450 3A4 (P08684 whole entry): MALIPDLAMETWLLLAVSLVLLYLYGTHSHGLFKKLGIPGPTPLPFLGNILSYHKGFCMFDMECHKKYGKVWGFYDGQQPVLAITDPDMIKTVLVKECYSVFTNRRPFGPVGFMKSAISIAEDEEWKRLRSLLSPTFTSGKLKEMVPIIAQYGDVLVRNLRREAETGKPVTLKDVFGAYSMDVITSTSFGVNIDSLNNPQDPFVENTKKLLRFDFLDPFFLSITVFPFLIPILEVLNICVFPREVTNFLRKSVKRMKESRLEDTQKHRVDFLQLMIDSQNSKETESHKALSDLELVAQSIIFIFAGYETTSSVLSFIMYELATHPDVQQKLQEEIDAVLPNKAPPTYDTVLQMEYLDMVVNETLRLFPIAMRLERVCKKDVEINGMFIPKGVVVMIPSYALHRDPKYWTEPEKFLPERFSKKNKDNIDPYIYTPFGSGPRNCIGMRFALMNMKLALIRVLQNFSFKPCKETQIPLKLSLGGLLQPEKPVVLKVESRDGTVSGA

[3] = AUC (0 to t) in spleen of CD1 mouse at 3 mg/kg, po; assay type: ADME, organism-based; design: dose 3 mg/kg, route oral; procedure, shortened: as §1
HCT-116 [4] = assay: Antiproliferative activity against human HCT116 cells after 72 hrs by WST-1 assay; assay type: functional
Procedure, shortened: (§2)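 Cells seeded at (1-5) × 10³/well in serum-containing medium for 24 h at 37 °C, 5% CO₂. Inhibitor added at 0.6-10000 nM for 72 h, with WST-1 pulse over the final 4 h. Formazan read at 450 nm (reference 650 nm). Expressed as % inhibition of vehicle response; GI50 is the concentration inhibiting 50% of vehicle response; n = 6 replicates.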

[5] = Ratio of GI50 for human HCT116 cells to IC50 for HDAC in human HeLa cell nuclear extracts
Procedure, shortened: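 Cell/enzyme ratio = HCT116 GI50 divided by HDAC IC50. Enzyme: HeLa nuclear extract (10 μg protein), 5 min preincubation, then Fluor de Lys substrate 62.5 μM, 15 min at room temperature. Stopped with developer containing trichostatin A; fluorescence ex 355/em 455 nm; eight concentrations in duplicate. Cells: HCT116, 72 h exposure (0.6-10000 nM), WST-1 read at 450 nm, n = 6.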

[6] = Clearance in mouse liver microsomes assessed as compound remaining after 30 mins; assay type: ADME, Microsome; details: read-out: Activity
[7] = Aqueous solubility of the compound in PBS at pH 7.4; assay type: physicochemical
Cytochrome P450 2D6 = Cytochrome P450 2D6 (Homo sapiens, UniProt P10635); assay: Inhibition of CYP2D6; assay type: ADME
Chain of Cytochrome P450 2D6 (P10635 whole entry): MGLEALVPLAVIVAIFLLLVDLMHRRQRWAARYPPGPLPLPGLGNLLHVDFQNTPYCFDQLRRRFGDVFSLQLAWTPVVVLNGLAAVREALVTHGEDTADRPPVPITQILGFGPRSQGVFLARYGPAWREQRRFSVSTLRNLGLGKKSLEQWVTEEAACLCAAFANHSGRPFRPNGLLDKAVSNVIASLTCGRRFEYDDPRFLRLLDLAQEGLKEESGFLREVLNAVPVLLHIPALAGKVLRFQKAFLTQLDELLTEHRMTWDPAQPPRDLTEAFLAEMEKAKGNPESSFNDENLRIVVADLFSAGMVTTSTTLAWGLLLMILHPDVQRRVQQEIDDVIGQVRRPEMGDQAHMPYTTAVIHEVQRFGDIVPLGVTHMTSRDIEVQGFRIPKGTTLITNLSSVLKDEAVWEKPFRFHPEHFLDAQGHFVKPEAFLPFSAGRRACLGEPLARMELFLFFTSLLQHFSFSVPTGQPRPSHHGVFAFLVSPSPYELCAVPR

[8] = Clearance in human liver microsomes assessed as compound remaining after 30 mins; assay type: ADME, Microsome; details: read-out: Activity
COR-L23 [9] = assay: Antiproliferative activity against human COR-L23 cells after 72 hrs by WST-1 assay; assay type: functional; procedure, shortened: as §2
HCT-116 [10] = assay: Cell cycle arrest in human HCT116 cells assessed as accumulation at G1 phase at 300 nM after 15 hrs by propidium iodide staining based flow cytometric analysis; assay type: functional
MG-63 = assay: Antiproliferative activity against human MG63 cells after 72 hrs by WST-1 assay; assay type: functional; procedure, shortened: as §2
MIA PaCa-2 = assay: Antiproliferative activity against human MIAPaCa2 cells after 72 hrs by WST-1 assay; assay type: functional; procedure, shortened: as §2
HepG2 = assay: Antiproliferative activity against human HepG2 cells after 72 hrs by WST-1 assay; assay type: functional; procedure, shortened: as §2
U-937 = assay: Antiproliferative activity against human U937 cells after 72 hrs by WST-1 assay; assay type: functional; procedure, shortened: as §2
HCT-116 [11] = assay: Cell cycle arrest in human HCT116 cells assessed as accumulation at sub-G1 phase at 300 nM after 15 hrs by propidium iodide staining based flow cytometric analysis; assay type: functional
COR-L23 [12] = assay: Antiproliferative activity against doxorubicin-resistant human COR-L23 cells after 72 hrs by WST-1 assay; assay type: functional; procedure, shortened: as §2
MOLT-4 = assay: Antiproliferative activity against human MOLT4 cells after 72 hrs by WST-1 assay; assay type: functional; procedure, shortened: as §2
HCT-116 [13] = assay: Cell cycle arrest in human HCT116 cells assessed as accumulation at S phase at 300 nM after 15 hrs by propidium iodide staining based flow cytometric analysis; assay type: functional
A2780 = assay: Antiproliferative activity against human A2780 cells after 72 hrs by WST-1 assay; assay type: functional; procedure, shortened: as §2
[14] = Antiproliferative activity against human […] cells after 72 hrs by WST-1 assay; assay type: functional; procedure, shortened: as §2
A549 = assay: Antiproliferative activity against human A549 cells after 72 hrs by WST-1 assay; assay type: functional; procedure, shortened: as §2
HCT-116 [15] = assay: Cell cycle arrest in human HCT116 cells assessed as accumulation at G2/M phase at 300 nM after 15 hrs by propidium iodide staining based flow cytometric analysis; assay type: functional
LoVo = assay: Antiproliferative activity against human LoVo cells after 72 hrs by WST-1 assay; assay type: functional; procedure, shortened: as §2

Chain of Cytochrome P450 2C19 (P33261 whole entry): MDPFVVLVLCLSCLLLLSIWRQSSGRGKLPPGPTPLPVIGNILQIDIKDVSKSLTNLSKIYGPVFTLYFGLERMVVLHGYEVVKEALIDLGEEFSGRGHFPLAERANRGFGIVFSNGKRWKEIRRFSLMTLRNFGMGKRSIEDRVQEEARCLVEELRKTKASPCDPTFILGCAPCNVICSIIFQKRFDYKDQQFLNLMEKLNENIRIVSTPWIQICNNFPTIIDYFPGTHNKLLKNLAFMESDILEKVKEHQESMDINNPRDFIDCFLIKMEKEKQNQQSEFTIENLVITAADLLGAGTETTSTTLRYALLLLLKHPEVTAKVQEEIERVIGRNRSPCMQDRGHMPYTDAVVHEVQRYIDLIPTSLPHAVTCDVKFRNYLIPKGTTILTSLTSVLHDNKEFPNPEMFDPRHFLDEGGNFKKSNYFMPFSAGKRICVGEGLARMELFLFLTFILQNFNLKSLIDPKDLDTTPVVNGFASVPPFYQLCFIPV

Structure (SMILES)	IC50 (Histone deacetylase) [nM]	GI50 (HCT-116 [4]; Homo sapiens, HCT-116, 72 h) [nM]	Ratio [5]	further results
O=C(NO)c1cnc(N2C[C@@H]3[C@H](C2)[C@H]3NCc2ccc3ccccc3c2)nc1	12.4	160	13	IC50 (Cytochrome P450 2C19): > 50000 nM; solubility [1]: 208 µg/mL (≈ 554 µM); Ratio (Spleen): 2.9; AUC(0-t) [2]: 50 ng·h/mL; IC50 (Cytochrome P450 3A4): > 50000 nM; AUC(0-t) [3]: 145 ng·h/mL; remaining at 0.5 h [6]: 100%; solubility [7]: 12 µg/mL (≈ 32 µM); IC50 (Cytochrome P450 2D6): > 50000 nM; remaining at 0.5 h [8]: 40%
O=C(NO)c1cnc(N2C[C@@H]3[C@H](C2)[C@H]3NC(=O)c2ccc3ccccc3c2)nc1	13	410	32	
O=C(NO)c1cnc(N2CC3C(CNCc4ccc5ccccc5c4)C3C2)nc1 (centres undefined)	32	370	12	
O=C(NO)c1cnc(N2C[C@@H]3[C@H](C2)[C@H]3NCc2ccc(C(F)(F)F)cc2)nc1	34	700	21	
CN([C@H]1[C@@H]2CN(c3ncc(C(=O)NO)cn3)C[C@@H]21)S(=O)(=O)c1ccc2ccccc2c1	23	1000	44	
O=C(NO)c1cnc(N2C[C@@H]3[C@H](C2)[C@H]3NCc2ccc(-c3ccccc3)cc2)nc1	14	56	4	
O=C(NO)c1cnc(N2C[C@@H]3[C@H](C2)[C@H]3NCCc2ccccc2)nc1	34	280	8	
O=C(NO)c1cnc(N2C[C@@H]3[C@H](C2)[C@H]3NCc2ccc(Br)cc2)nc1	14	250	18	
CCCCc1ccc(CN[C@H]2[C@@H]3CN(c4ncc(C(=O)NO)cn4)C[C@@H]32)cc1	22	410	18	
N#Cc1ccc(CN[C@H]2[C@@H]3CN(c4ncc(C(=O)NO)cn4)C[C@@H]32)cc1	30	270	9	
O=C(NO)c1cnc(N2C[C@@H]3[C@H](C2)[C@H]3NS(=O)(=O)c2ccc3ccccc3c2)nc1	6.5	440	73	IC50 (Cytochrome P450 2C19): 10000 nM; solubility [1]: 74 µg/mL (≈ 174 µM); IC50 (Cytochrome P450 3A4): 10000 nM; remaining at 0.5 h [6]: 66%; solubility [7]: 34 µg/mL (≈ 79.9 µM); IC50 (Cytochrome P450 2D6): 10000 nM; remaining at 0.5 h [8]: 43%
O=C(NO)c1cnc(N2C[C@@H]3[C@H](C2)[C@H]3NCc2ccc(OC(F)(F)F)cc2)nc1	15	120	8	Ratio (Spleen): 3; AUC(0-t) [2]: 83 ng·h/mL; AUC(0-t) [3]: 251 ng·h/mL
O=C(NO)c1cnc(N2C[C@@H]3[C@H](C2)[C@H]3NCc2ccc(Oc3ccccc3)cc2)nc1	16	120	7.5	Ratio (Spleen): 4.2; AUC(0-t) [2]: 52 ng·h/mL; AUC(0-t) [3]: 219 ng·h/mL
O=C(NO)c1cnc(N2C[C@@H]3[C@H](C2)[C@H]3NS(=O)(=O)c2cccs2)nc1	27	> 10000	>370	
O=C(NO)c1cnc(N2C[C@@H]3[C@H](C2)[C@H]3NC(=O)c2ccccc2)nc1	57	5100	89	
O=C(NO)c1cnc(N2C[C@@H]3[C@H](C2)[C@H]3NCc2ccc3ccccc3n2)nc1	9			Ratio (Spleen): 7; AUC(0-t) [2]: 42 ng·h/mL; AUC(0-t) [3]: 294 ng·h/mL
O=C(NO)c1cnc(N2C[C@@H]3[C@H](C2)[C@H]3NC(=O)c2cccs2)nc1	40	3600	90	
COc1ccc(CN[C@H]2[C@@H]3CN(c4ncc(C(=O)NO)cn4)C[C@@H]32)cc1	20	190	9.5	
O=C(NO)c1cnc(N2C[C@@H]3[C@H](C2)[C@H]3NCc2ccccc2)nc1	10	120	12	
O=C(NO)c1cnc(N2C[C@@H]3[C@H](C2)[C@H]3NCc2cc(F)cc(F)c2)nc1	16	200	13	
O=C(CCCCCCC(=O)Nc1ccccc1)NO [VORINOSTAT]				GI50 (COR-L23 [9]): 1100 nM; Activity (HCT-116 [10]): 35%; GI50 (MG-63): > 10000 nM; GI50 (MIA PaCa-2): 3500 nM; GI50 (HepG2): 4600 nM; GI50 (U-937): 450 nM; Activity (HCT-116 [11]): 19%; GI50 (COR-L23 [12]): 3300 nM; GI50 (MOLT-4): 670 nM; Activity (HCT-116 [13]): 14%; GI50 (HCT-116 [4]): 740 nM; GI50 (A2780): 3150 nM; GI50 [14]: 2100 nM; GI50 (A549): 5700 nM; Activity (HCT-116 [15]): 32%; GI50 (LoVo): 1700 nM
O=C(NO)c1cnc(N2C[C@@H]3[C@H](C2)[C@H]3NCc2ccc(F)cc2)nc1	27	380	14	
O=C(NO)c1cnc(N2C[C@@H]3[C@H](C2)[C@H]3NCC2CCCCC2)nc1	44	160	4	
O=C(NO)c1cnc(N2C[C@@H]3[C@H](C2)[C@H]3NCc2cc(C(F)(F)F)cc(C(F)(F)F)c2)nc1	16	200	12.5	
